# DENV2 CPE: inhibitors of DENV2 cytopathic effect | DENV2-infected cells, cytopathic effect rescue, plate reader | 350,000 tested, 1.7% active | CPE inhibition, % at 9.99 µM | AID 651640; in the data active means CPE inhibition above about 20%, passing the limit was not always enough; inconclusive means no clear call, values can overlap the other calls; tested in BHK-21 cells;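 further: 0% = median of neutral control wells and 100% = median of positive control wells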
# PGC1a acetyl inh: PGC1a acetylation modulation, inhibitor mode. AID 651687. U2OS PGC1a acetylation, AlphaScreen anti-acetyl-lysine; with virally co-expressed GCN5 acetyltransferase. 350,000 tested, 0.17% active. inhibition, % at 15.6 µM;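 active means every replicate shows inhibition of at least 40%; inconclusive means mean inhibition at least 40% but some replicate below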;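 further: 0% = neutral control wells and 100% = positive control wells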
# S100A4 inh HTS: blocks human S100A4 binding to myosin IIA peptide. AID 652163. S100A4/TAMRA-MyoIIA peptide fluorescence polarization. P26447. 360,000 tested, 0.14% active. inhibition, % at 10.7 µM;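 active means mean inhibition of at least 70% across replicates, with every replicate also reaching that level; inconclusive means mean inhibition reaches 70% but some replicates fall short; inactive means mean inhibition below 70%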
# Target sequence (P26447 whole entry, looked up): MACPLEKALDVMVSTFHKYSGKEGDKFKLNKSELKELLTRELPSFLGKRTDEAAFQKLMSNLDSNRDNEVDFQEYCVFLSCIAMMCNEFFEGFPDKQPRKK
#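 System – human S100A4 monomer protein, biochemical binding assay · Buffer or medium – Calcium-containing HEPES buffer, pH 7.2 · Timing – 5 min between mix addition and reading · Also added – TAMRA-labelled myosin IIA heavy-chain peptide probe, 5 nM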
# SIRT5 inh: inhibitors of human sirtuin-5 desuccinylase. Purified SirT5, succinyl-peptide AMC, trypsin-coupled fluorescence. inhibition, % at 15 µM. 330,000 tested, 1.1% active. AID 652115; in the data active means inhibition above about 15%; inconclusive means no clear call, values can overlap the other calls
# Target sequence (Q9NXA8 whole entry, looked up): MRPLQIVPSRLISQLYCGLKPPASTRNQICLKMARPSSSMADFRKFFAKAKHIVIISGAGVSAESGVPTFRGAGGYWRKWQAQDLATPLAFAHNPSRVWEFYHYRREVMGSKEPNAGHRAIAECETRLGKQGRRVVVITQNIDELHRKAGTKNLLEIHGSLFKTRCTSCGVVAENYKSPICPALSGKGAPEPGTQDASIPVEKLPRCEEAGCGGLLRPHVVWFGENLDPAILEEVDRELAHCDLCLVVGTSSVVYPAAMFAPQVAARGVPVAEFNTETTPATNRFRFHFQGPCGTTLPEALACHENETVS
# C2C12 statin: suppressors of simvastatin-induced myotoxicity in C2C12 myotubes; 330,000 tested, 0.78% active; rescue of ATP level, % at 7.49 µM; ATP luminescence, 48 h; scaled: DMSO 0, geranylgeraniol control 100;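 active means mean ATP rescue above about 67%, or every replicate alone reaching that limit, limit read from the data, passing the limit was not always enough; inconclusive means no clear call, values can overlap the other calls; inactive means mean under the limit and some replicate under it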;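 further: myotubes were challenged with 10 µM simvastatin during compound exposure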
# COX5a expr inh: inhibitors of PGC-1a target COX5a expression in C2C12 myotubes; C2C12 myotubes PGC-1a adenovirus, COX5a qPCR; 45 tested, under 10 active; AID 743461; maximal activity, %; shares compounds with PGC1a acetyl inh;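 active means fitted dose curve reaching 40% activity at or below the highest valid dose tested; inconclusive means flat fit between 30% and 70%, or an unusable fit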
# AID743468: change in PGC-1a target gene PDK4 expression, dose response, C2C12 myotubes, RT-qPCR, cherry-pick; PDK4 expression increase, % at 19.5 µM; 45 tested, under 10 active; shares compounds with PGC1a acetyl inh; PGC-1a adenovirus, PDK4 mRNA qPCR;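 active means fitted curve reaching a 40% PDK4 expression rise at or below the top valid tested dose; inconclusive means no clear call, values can overlap the other calls; inactive means the rest, including shifts the wrong way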
# An asterisk follows results filed as active; ? = inconclusive; . = not tested or not shown; ! = not active in a repeat. A selection: hits, their analogues and other compounds. The true share with any hit is near 2.9%.
SMILES,DENV2 CPE,PGC1a acetyl inh,S100A4 inh HTS,SIRT5 inh,C2C12 statin,others
C=CCNC(=O)CC1C(=O)NCCN1Cc1c(F)cccc1Cl (centres undefined),13,.,-7,32*,.,
Nc1ncnc(NCc2ccc(F)cc2)c1[N+](=O)[O-],-3,50*,-7,-1,.,COX5a expr inh=-25;AID743468=32
CC(C)C1C(=O)N(Cc2cn(CCC3OCCO3)nn2)CCS(=O)(=O)N1Cc1ccc(-c2ccc(Cl)c(Cl)c2)cc1 (centres undefined),25*,-12,4,8,-9,
COc1ccccc1-c1ccc([C@@H]2[C@@H]3CN(S(=O)(=O)c4ccc(-c5ccccc5)cc4)C[C@H]2N3)cc1,1,-56,16,21*,.,COX5a expr inh=-34;AID743468=-44
Cc1cccc(NC(=O)CNC(=O)Cn2ncc(Cl)c(Cl)c2=O)c1C,.,?,.,.,8,COX5a expr inh=-39;AID743468=26
CC(C)(C)OC(=O)NCCCC[C@H](NC(=O)c1nc[nH]c1C(=O)NCC(=O)OCc1ccccc1)C(=O)OC(C)(C)C,-10,-13,2,24*,0,
C[C@@H]1CCCCO[C@H](CN(C)C(=O)c2ccccc2)[C@H](C)CN([C@@H](C)CO)C(=O)c2cc(N(C)C)ccc2O1,-13,-1,-9,3,-22,
CCC(C(=O)N1CCOCC1)n1nc(C)c2c(C)n(-c3ccccc3)nc2c1=O (centres undefined),1,.,-1,6,-1,
COc1ccccc1C#Cc1ccc2c(c1)O[C@@H](CN(C)Cc1cccnc1)[C@H](C)CN([C@H](C)CO)S2(=O)=O,-22,43*,9,-1,-48,COX5a expr inh=11;AID743468=?
C[C@H]1CN([C@@H](C)CO)C(=O)Cc2cc(NS(=O)(=O)c3cn(C)cn3)ccc2O[C@@H]1CN(C)Cc1ccc(C(=O)Nc2ccccc2N)cc1,21*,-1,2,.,25,
Cc1ccc2[nH]c(C)c(CC(=O)O)c2c1,.,9,.,.,11,
CC1=C(Cl)C2=NS(=O)(=O)CCN2C=C1Cl,-4,?,-7,-15,.,COX5a expr inh=-23;AID743468=0
COc1ccc(OC(=O)N(C)C[C@H]2OCc3cn(nn3)CCCC(=O)N([C@H](C)CO)C[C@@H]2C)cc1,43*!,-1,8,-3,3,
CC(C)CC#Cc1cnc2c(c1)C(=O)N([C@H](C)CO)C[C@@H](C)[C@@H](CN(C)C(=O)Cc1ccccc1)O2,10,4,-2,-1,40,
CCC(C)(NC(=O)c1ccccn1)C(=O)NC1CCCC1 (centres undefined),-5,-3,6,3,.,
COc1ccc(S(=O)(=O)N(C)C[C@H]2Oc3ncc(/C=C/c4ccccc4)cc3C(=O)N([C@H](C)CO)C[C@@H]2C)cc1,-4,-10,1,20*,4,
CCOc1cc(CNC2CCCC2)cc(Cl)c1OCc1ccc(F)cc1,.,78*,.,.,8,COX5a expr inh=-27;AID743468=-9
C[C@H](CO)N1C[C@H](C)[C@@H](CN(C)C(=O)C2CCCCC2)Oc2cc(C#Cc3ccncc3)ccc2S1(=O)=O,?,?,-7,2,7,COX5a expr inh=-21;AID743468=-2
O=C(/C(=C/c1ccc(Cl)cc1)c1nc2ccccc2[nH]1)c1cccs1,.,1,.,.,181*,
O=C(Nc1ccc(C(F)(F)F)cc1)Nc1ccc2c(c1)[C@@H]1C[C@H](CC(=O)N3CCc4ccccc4C3)O[C@@H](CO)[C@@H]1O2,12,-10,2,-1,1,
O=C(N[C@H](C(=O)N1CCC[C@H]1C(=O)NC1CCCC1)C1CCCCC1)C1CC1,0,.,-20,-3,.,
